This is an account of results in ChEMBL document CHEMBL1135786, “Anti-AIDS agents 49. Synthesis, anti-HIV, and anti-fusion activities of IC9564 analogues based on betulinic acid” (J Med Chem, 2002).

What all share (format): functional, organism-based
The test system of assay [1] is Human immunodeficiency virus 1. Kind of assay: Anti HIV-1 activity against the virus NL4-3 using fusion assay. The method, boiled down:
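COS cells (10⁶) electroporated (950 µF, […]) with 2 µg vector expressing HIV-1 NL4-3 envelope, cultured 1 day. Then 10⁴ transfected cells mixed with 7 × 10⁴ MOLT-4 cells. Graded compound concentrations added, 24 h at 37 °C. Multinucleated syncytia counted microscopically over entire well; EC50 from syncytium inhibition.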

Assay [2] deals with Human immunodeficiency virus 1. Kind of assay: Anti HIV-1 activity against the virus NL4-3 using MAGI assay. The note with it: Human immunodeficiency virus 1, MAGI. The method, boiled down:
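HeLa-CD4/CCR5/β-gal indicator cells seeded at 10 000/well, grown 1 day in DMEM with G418 (500 µg/mL) and hygromycin (250 µg/mL). Infected with virus dilutions in presence of graded compound concentrations, 2 days at 37 °C. Fixed (1% formaldehyde, 0.2% glutaraldehyde), X-gal stained (0.4 mg/mL). Blue (Tat-expressing) cells counted; EC50 = concentration halving infected-cell number.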

Assay [3] deals with Human immunodeficiency virus 1. The assay can be described thus: Anti HIV-1 activity against infected H9 lymphocyte cells. As to conditions: Human immunodeficiency virus 1, H9. The method, boiled down: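 HIV-1 acutely infected H9 lymphocytes cultured with the test agent; EC50 (µM) reported.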

pEC50: −log10 of the molar value.

As to `C=C(C)[C@@H]1CC[C@]2(C(=O)NCCCCCCCC(=O)OC)CC[C@]3(C)[C@H](CC[C@@H]4[C@@]5(C)CC[C@H](OC(C)=O)C(C)(C)[C@@H]5CC[C@]43C)[C@@H]12`, the pEC50 is less than 4.51 in assay [1] and 4.54 in assay [2].

Turning to `C=C(C)[C@@H]1CC[C@]2(C(=O)NCCCCCCCC(=O)N[C@@H](CC(C)C)[C@H](O)CC(=O)O)CC[C@]3(C)[C@H](CC[C@@H]4[C@@]5(C)CC[C@H](O)C(C)(C)[C@@H]5CC[C@]43C)[C@@H]12`, the pEC50 in assay [1] is 6.18; in assay [2], 6.40.

With `C=C(C)[C@@H]1CC[C@]2(C(=O)NCCCCCCCCCCC(=O)N[C@@H](CC(C)C)C(=O)O)CC[C@]3(C)[C@H](CC[C@@H]4[C@@]5(C)CC[C@H](O)C(C)(C)[C@@H]5CC[C@]43C)[C@@H]12`, the pEC50 in assay [1] was 6.48; in assay [2] it was 6.34.

As to `CC(=O)O[C@H]1CC[C@]2(C)[C@H]3CC[C@@H]4[C@H]5[C@H](C(C)C)CC[C@]5(C(=O)NCCCCCCCC(=O)N[C@@H](CC(C)C)[C@H](O)CC(=O)OCc5ccccc5)CC[C@@]4(C)[C@]3(C)CC[C@H]2C1(C)C`, the pEC50 is less than 4.66 in assay [1] and less than 4.55 in assay [2].

In the case of `C=C(C)[C@@H]1CC[C@]2(C(=O)NCCCCCCCCCCC(=O)O)CC[C@]3(C)[C@H](CC[C@@H]4[C@@]5(C)CC[C@H](O)C(C)(C)[C@@H]5CC[C@]43C)[C@@H]12`, the pEC50 is 6.51 in assay [1] and 6.15 in assay [2].

Turning to `C=C(C)[C@@H]1CC[C@]2(C(=O)N[C@@H](CC(C)C)C(=O)O)CC[C@]3(C)[C@H](CC[C@@H]4[C@@]5(C)CC[C@H](O)C(C)(C)[C@@H]5CC[C@]43C)[C@@H]12`, the pEC50 in assay [1] was 5.26; in assay [3], 5.49.

On to `C=C(C)[C@@H]1CC[C@]2(C(=O)NCCC(=O)O)CC[C@]3(C)[C@H](CC[C@@H]4[C@@]5(C)CC[C@H](O)C(C)(C)[C@@H]5CC[C@]43C)[C@@H]12`, for which the figures for the pEC50 in assay [1] and in assay [2] were less than 4.42 and less than 4.33, respectively.

As for `C=C(C)[C@@H]1CC[C@]2(C(=O)NCCC(=O)OC)CC[C@]3(C)[C@H](CC[C@@H]4[C@@]5(C)CC[C@H](OC(C)=O)C(C)(C)[C@@H]5CC[C@]43C)[C@@H]12`, the pEC50 was 4.67 in assay [1] and 4.57 in assay [2].

As for `C=C(C)[C@@H]1CC[C@]2(C(=O)NCCCCCCCCCCC(=O)N[C@@H](CC(C)C)C(=O)OC)CC[C@]3(C)[C@H](CC[C@@H]4[C@@]5(C)CC[C@H](O)C(C)(C)[C@@H]5CC[C@]43C)[C@@H]12`, the pEC50 was less than 4.59 in assay [1] and less than 4.49 in assay [2].

In the case of `C=C(C)[C@@H]1CC[C@]2(C(=O)NCCC(=O)N[C@@H](CC(C)C)C(=O)OC)CC[C@]3(C)[C@H](CC[C@@H]4[C@@]5(C)CC[C@H](O)C(C)(C)[C@@H]5CC[C@]43C)[C@@H]12`, the pEC50 was 5.12 in assay [1] and less than 4.42 in assay [2].

`C=C(C)[C@@H]1CC[C@]2(C(=O)NCCCCCCCCCCC(=O)OC)CC[C@]3(C)[C@H](CC[C@@H]4[C@@]5(C)CC[C@H](OC(C)=O)C(C)(C)[C@@H]5CC[C@]43C)[C@@H]12`: the results for the pEC50 in assay [1] and in assay [2] were less than 4.54 and 4.99, respectively.

In the case of `C=C(C)[C@@H]1CC[C@]2(C(=O)NCCC(=O)N[C@@H](CC(C)C)C(=O)O)CC[C@]3(C)[C@H](CC[C@@H]4[C@@]5(C)CC[C@H](O)C(C)(C)[C@@H]5CC[C@]43C)[C@@H]12`, the pEC50 in assay [1] is less than 4.51; in assay [2] it was less than 4.41.

With `C=C(C)[C@@H]1CC[C@]2(C(=O)NCCCCCCCC(=O)N[C@@H](CC(C)C)C(=O)O)CC[C@]3(C)[C@H](CC[C@@H]4[C@@]5(C)CC[C@H](O)C(C)(C)[C@@H]5CC[C@]43C)[C@@H]12`, the results for the pEC50 in assay [1] and in assay [2] were 5.96 and 5.86, respectively.

Take `C=C(C)[C@@H]1CC[C@]2(C(=O)NCCCCCCCC(=O)N[C@@H](CC(C)C)C(=O)OC)CC[C@]3(C)[C@H](CC[C@@H]4[C@@]5(C)CC[C@H](O)C(C)(C)[C@@H]5CC[C@]43C)[C@@H]12`: the pEC50 in assay [1] is 6.07; in assay [2], 6.28.

In the case of `C=C(C)[C@@H]1CC[C@]2(C(=O)N[C@@H](CC(C)C)C(=O)OC)CC[C@]3(C)[C@H](CC[C@@H]4[C@@]5(C)CC[C@H](OC(C)=O)C(C)(C)[C@@H]5CC[C@]43C)[C@@H]12`, the pEC50 in assay [1] is less than 4.49; in assay [2] it was less than 4.40.

Regarding `CC(C)C[C@H](NC(=O)CCCCCCCNC(=O)[C@]12CC[C@@H](C(C)C)[C@@H]1[C@H]1CC[C@@H]3[C@@]4(C)CC[C@H](O)C(C)(C)[C@@H]4CC[C@@]3(C)[C@]1(C)CC2)[C@H](O)CC(=O)O`, the pEC50 in assay [1] is 6.40; in assay [2], 6.48.

Consider `Cc1cn([C@H]2C[C@H](N=[N+]=[N-])[C@@H](CO)O2)c(=O)[nH]c1=O` [ZIDOVUDINE], for which the pEC50 in assay [1] is less than 4.12; in assay [2] it was 7.12.

The term pEC50 denotes the negative decadic logarithm of the EC50, by convention in mol/L. Read a low pEC50 as a high EC50.
